This passage reports IC50 and Ratio IC50 results from ChEMBL document CHEMBL3085758, “A stereoselective approach to peptidomimetic BACE1 inhibitors” (Eur J Med Chem, 2013).

SMILES strings stand for the structures.

Assay [1] concerns the target T1, Beta-secretase 1 (Homo sapiens, UniProt P56817). As to the kind of experiment: Inhibition of human recombinant BACE1 using [acetyl-C(W8044Eu)-EVNLDAEFK-QSY7] as substrate by TR-FRET assay. The method, boiled down:
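Enzyme (6 nM) incubated with 200 nM europium-labelled TR-FRET substrate in 50 mM NaOAc, 0.005% Triton X-100, pH 4.5; inhibitors in 3.3% DMSO. Time-resolved fluorescence read at excitation 330 nm, emission 615 nm; IC50 from concentration-response curves, mean of at least 3 experiments.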

Assay [2] addresses T1, Beta-secretase 1. As to the kind of experiment: Selectivity ratio of IC50 for BACE1 in human SH-SY5Y cells to IC50 for BACE1 in HEK293 cells. The class given is cell-based.
In assay [3] the target is T1, Beta-secretase 1. Nature of the assay: Inhibition of BACE1 in human SH-SY5Y cells expressing APP NFEV and wild-type alpha cleavage site assessed as generation of EV40/EV42 by electrochemiluminescence assay. The assay is classed as cell-based. In short, it runs like this:
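SHSY5Y cells expressing APP NFEV with wild-type alpha-cleavage site. Compounds started at […], then 3-fold dilutions (10 points). IC50 determined against generation of sAPPb NF and EV40 and EV42 peptides. Run at Merck RL.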

The target of assay [4] is T1, Beta-secretase 1. As to the kind of experiment: Inhibition of BACE1 in HEK293 cells expressing APP NFEV and APP K612V mutant assessed as generation of EV40/EV42 by electrochemiluminescence assay. The assay is classed as cell-based. In short, it runs like this:
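HEK293 cells carrying a proprietary APP construct with modified BACE cleavage sequence (NFEV) and K612V alpha-site mutation. Compounds started at […], then 3-fold dilutions (10 points). IC50 determined against generation of sAPPb NF and EV40 and EV42 peptides. Run at Merck RL.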

T1 sequence (P56817 whole entry): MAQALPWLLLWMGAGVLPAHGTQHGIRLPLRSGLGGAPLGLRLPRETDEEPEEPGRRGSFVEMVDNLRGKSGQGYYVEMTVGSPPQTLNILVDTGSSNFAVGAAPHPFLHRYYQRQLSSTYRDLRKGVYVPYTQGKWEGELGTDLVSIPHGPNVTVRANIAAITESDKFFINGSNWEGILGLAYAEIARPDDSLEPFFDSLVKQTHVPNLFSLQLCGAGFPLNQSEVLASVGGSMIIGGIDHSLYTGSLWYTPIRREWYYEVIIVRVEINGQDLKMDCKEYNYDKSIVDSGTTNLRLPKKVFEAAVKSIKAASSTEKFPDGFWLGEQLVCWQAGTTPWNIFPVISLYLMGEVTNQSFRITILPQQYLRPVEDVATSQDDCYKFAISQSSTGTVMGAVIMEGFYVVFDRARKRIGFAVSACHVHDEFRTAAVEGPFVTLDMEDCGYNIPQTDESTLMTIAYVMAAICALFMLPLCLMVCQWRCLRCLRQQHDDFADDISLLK

One may read the IC50 as the point on the concentration scale where inhibition reaches its midpoint. `CC(C)(C)OC(=O)N(Cc1ccccc1)C[C@@H](O)c1cccc(NC(=O)[C@@H](NC(=O)OCc2ccccc2)c2ccccc2)c1`: in assay [1] (read-out: IC50), the IC50 was 5.2 µM.

Turning to `CC(C)(C)OC(=O)N1CCN(c2cccc(C=O)c2NC(=O)[C@@H](NC(=O)OCc2ccccc2)c2ccccc2)CC1`, in assay [1] (read-out: IC50), the IC50 is 14.3 µM.

Regarding `CC(C)(C)OC(=O)N1CCN(c2cccc3c2NC(=O)[C@H](c2ccccc2)N=C3)CC1`, the IC50 entry in assay [1] is reported as “Not Active”.

Take `CC(C)(C)OC(=O)N(Cc1ccccc1)C[C@@H](O)c1cccc(NC(=O)[C@H](NC(=O)OCc2ccccc2)c2ccccc2)c1`: the Ratio IC50 in assay [2] came out at 10. The concentration for half-maximal inhibition (IC50) in assay [3] is over 100 µM; in assay [4], over 10 µM; in assay [1] (read-out: IC50) it was 4.7 µM.

In the case of `CC(C)(C)OC(=O)N(Cc1ccccc1)C[C@H](O)c1ccc(C(=O)c2ccccc2)c(NC(=O)[C@H](NC(=O)OCc2ccccc2)c2ccccc2)c1`, in assay [1] (read-out: IC50), the IC50 came out at 18.1 µM.

`CC(C)(C)OC(=O)N(C[C@H](O)c1cccc(NC(=O)[C@@H](NC(=O)OCc2ccccc2)c2ccccc2)c1)[C@H](CO)c1ccccc1`: the IC50 in assay [1] (read-out: IC50) is 9.2 µM.

As for `O=C(N[C@H](C(=O)Nc1cccc([C@@H](O)CN[C@H](CO)Cc2ccccc2)c1)c1ccccc1)OCc1ccccc1`, the IC50 in assay [1] (read-out: IC50) was determined as 7.5 µM.

On to `CC(C)(C)OC(=O)N1CCN(c2ccc(-c3ccccc3)c3c2NC(=O)[C@H](c2ccccc2)NC3)CC1`, for which the IC50 result in assay [1] is “Not Active”.

For the molecule `CC(C)(C)OC(=O)N(Cc1ccccc1)C[C@H](O)c1cccc(NC(=O)c2cccc3ccccc23)c1`, the values for the IC50 in assay [3], in assay [4] and in assay [1] (read-out: IC50) were 11 µM, over 7 µM and 4.9 µM, respectively.

`CC(C)(C)OC(=O)N(C[C@H](O)c1cccc(NC(=O)[C@@H](NC(=O)OCc2ccccc2)c2ccccc2)c1)[C@H](CO)Cc1ccccc1`: the IC50 in assay [1] (read-out: IC50) was 6.4 µM.

For the molecule `CC(C)(C)OC(=O)N1CCN(c2ccc(-c3ccccc3)c(C=O)c2NC(=O)[C@@H](NC(=O)OCC2c3ccccc3-c3ccccc32)c2ccccc2)CC1`, the 50% inhibitory concentration (IC50) in assay [1] (read-out: IC50) amounted to 14.8 µM.

Consider `CC(C)(C)OC(=O)N(Cc1ccccc1)C[C@H](O)c1ccc(C(=O)c2ccccc2)c(NC(=O)[C@@H](NC(=O)OCc2ccccc2)c2ccccc2)c1`, for which the IC50 in assay [1] (read-out: IC50) worked out at 14.9 µM.

Take `CC(C)(C)OC(=O)N1CCN(c2ccc(-c3ccccc3)c3c2NC(=O)[C@H](c2ccccc2)N=C3)CC1`: the concentration for half-maximal inhibition (IC50) in assay [1] (read-out: IC50) was 12.8 µM.

`O=C1Nc2c(N3CCNCC3)ccc(-c3ccccc3)c2C=N[C@H]1c1ccccc1`: in assay [1], the concentration for half-maximal inhibition (IC50) result is reported as “Not Active”.
